Assay outcomes from PubChem.
MsrA act – activates bovine MsrA enzyme. purified bovine MsrA, absorbance read-out. activation, % at 10.6 µM. 360,000 compounds, 0.3% hits. AID 602163; in the data active = activation above about 7.5%;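 note: 0% = vehicle and 100% = reference activator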
MC4R antagonist – antagonists of human melanocortin 4 receptor (MC4R); 360,000 compounds, 0.48% hits; AID 540295; P32245; inhibition, % at 6.5 µM; MC4R-expressing cells, MTII-stimulated cAMP, LANCE TR-FRET;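 active = inhibition above its plate's cutoff, the mean of tested wells on that plate plus 3 SD, cut at about 29% in these data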;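 note: 0% = Melanotan II alone and 100% = Melanotan II plus saturating MCL0020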
Target sequence (P32245 whole entry, looked up): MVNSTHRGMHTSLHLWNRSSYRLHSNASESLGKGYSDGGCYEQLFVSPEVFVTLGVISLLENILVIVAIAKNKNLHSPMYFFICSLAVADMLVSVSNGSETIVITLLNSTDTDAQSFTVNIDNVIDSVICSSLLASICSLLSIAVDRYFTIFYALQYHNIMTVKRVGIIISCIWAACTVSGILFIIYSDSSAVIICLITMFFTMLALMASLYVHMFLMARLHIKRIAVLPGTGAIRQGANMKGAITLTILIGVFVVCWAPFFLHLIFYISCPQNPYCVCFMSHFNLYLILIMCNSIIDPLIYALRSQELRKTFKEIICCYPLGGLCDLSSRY
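Test system: U2OS cells stably expressing human melanocortin 4 receptor (MC4R); also added: Melanotan II challenge; compound: 6.5 µM single dose; timing: 30-min compound preincubation, 1-h Melanotan II challenge, 1-h detection, room temperature; signal: Eu-cAMP/anti-cAMP TR-FRET, emission 671 nm; repeats: one well per compound, no replicates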
MC4R ag barr – agonists of human melanocortin 4 receptor (MC4R) beta-arrestin. U2OS MC4R beta-arrestin complementation, luminescence; percent of melanotan II response, DMSO zero. activation, % at 8.9 µM. 360,000 compounds, 0.98% hits;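 active = activation above a per-plate cutoff, the mean activation of sample wells on that plate plus 3 SD, cut at about 8% in these data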
MsrA inhibitor – bovine MsrA inhibition; purified bovine MsrA, absorbance read-out; inhibition, % at 15.5 µM; 360,000 compounds, 0.75% hits; in the data active = inhibition above about 4.5%;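 note: 0% = vehicle wells with enzyme and 100% = reference inhibitor wells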
U2OS cAMP counter – U2OS forskolin cAMP inhibition counter-screen; inhibition, % at 6.5 µM; 1,600 compounds, 26% hits; AID 602193; shares compounds with MC4R antagonist; parental U2OS, LANCE TR-FRET;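 active = mean inhibition over triplicates above the low-control well mean plus 3 SD, set per campaign, cut at about 13% in these data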;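 note: signal is single emission at 671 nm which falls as cellular cAMP rises; 0% = forskolin-stimulated wells and 100% = buffer without forskolin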
MC4R antag conf – human MC4R cAMP antagonism confirmation; shares compounds with MC4R antagonist; MC4R-expressing cells, MTII-stimulated cAMP, TR-FRET; inhibition, % at 6.5 µM; 1,600 compounds, 27% hits; in the data active = inhibition above about 29%;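 note: 0% = agonist stimulated wells alone and 100% = agonist stimulated wells plus saturating reference antagonist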
Numbers without * were called inactive; nt = no result given; + = active, no number. Compounds with a hit are over-represented: about 2.3% of the library has one in this group of screens.

SMILES | MsrA act | MC4R antagonist | MC4R ag barr | MsrA inhibitor | U2OS cAMP counter | MC4R antag conf
CCCOc1ccc(/C(O)=C2\C(=O)C(=O)N(c3ccccn3)C2c2ccccc2F)cc1C (stereo not drawn) | -2 | 42* | 3 | 0 | 33* | 20
COc1cc(/C=N/Nc2nc(Nc3ccc(C)cc3)nc(-n3nc(C)cc3C)n2)cc(OC)c1OC | -1 | 29* | 4 | 3 | 7 | 30*
COc1ccc(C(=O)OCC(=O)NC(C)CCc2ccccc2)cc1OC (stereo not drawn) | 0 | 31* | 1 | -1 | -1 | 2
CCOC(=O)/C(C#N)=C1/C=C(C)NC(c2ccccc2O)=N1 | -1 | 16 | 0 | 2 | nt | nt
COc1cccc(-n2c(N)c(-c3nc4ccccc4[nH]3)sc2=S)c1 | -6 | 7 | 0 | 0 | nt | nt
CCC[C@@H](CN1CCC[C@H]1CN1C(N)=NC[C@@H]1Cc1ccccc1)N1C[C@@H](Cc2ccccc2)N(CCc2ccc(Cl)c(Cl)c2)C1=N | 0 | 18 | 1 | 1 | nt | nt
CS(=O)c1nc(-c2ccc(Br)cc2)cc(-c2ccccc2)c1C#N (stereo not drawn) | -10 | 57* | 1 | 1 | 12 | 66*
Cc1cccc(NS(=O)(=O)c2cc3c4c(c2)C(C)C(=O)N4CCC3)c1 (stereo not drawn) | -3 | 8 | -2 | 0 | nt | nt
O=C(Cn1ncc(Cl)c(Cl)c1=O)NCC1CCCCC1 | -3 | 58* | 0 | 0 | 33* | 56*
O=C(Nc1nnc(COc2ccc(F)cc2)s1)c1cccs1 | -4 | -1 | -2 | 1 | nt | nt
O=c1c(=Nc2ccccc2O)c(=O)c2ccccc12 | -2 | 34* | -2 | 1 | 4 | -1
COc1ccccc1N(C(C)=O)C1=C(Cl)C(=O)c2ccccc2C1=O | -2 | 98* | -4 | -1 | 50* | 13
O=C(OCN1C(=O)c2ccccc2C1=O)c1ccco1 | 2 | -3 | -2 | -1 | nt | nt
O=C(Cc1ccccc1)Nc1cccc(N2C(=O)C=CC2=O)c1 | -11 | 54* | -2 | 0 | 18* | 34*
CCCc1ccc2oc(C(=O)N(C)CCn3ccnc3C)c(C)c2c1 | -2 | 20 | 1 | 0 | nt | nt
O=C(Nc1ccc(Br)cc1)N1CCCCCCC1 | -3 | -1 | -1 | 0 | nt | nt
O=C(NC(=S)NCCC1=CCCCC1)c1ccc(Br)o1 | -9 | 0 | 0 | 0 | nt | nt
CCCOc1ccc(C(=O)c2ccccc2C(=O)O)cc1OCCC | -15 | 7 | 2 | 0 | nt | nt
Cc1ccc(C(=O)NCC(c2ccco2)N2CCCCC2)s1 (stereo not drawn) | -1 | 11 | 2 | -1 | nt | nt
O=C(CCc1ccccc1)n1nc(-c2ccccc2)nc1NCc1ccco1 | -1 | 33* | 0 | 1 | -2 | 5
O=C(Nc1ccc(F)cc1)Nc1nnc(COc2ccccc2F)s1 | 3 | -4 | 5 | 2 | nt | nt
O=S(=O)(NCCc1ccccc1)c1cnc(Cl)c(Br)c1 | -2 | 9 | 0 | 1 | nt | nt
O=C(O)c1ccc(N/N=C/c2ccnc3ccccc23)cc1 | 2 | -26 | -1 | 0 | nt | nt
COc1ccc(C(=O)/C=C/C(=O)N(CC(=O)NC2CCCCC2)Cc2ccc(F)cc2)c(O)c1 | -3 | 29* | -4 | 0 | 6 | 12
CCOC(=O)C(=Cc1ccc(-n2ccnc2)cc1)C(=O)OCC | -2 | 34* | -3 | 1 | 9 | 25
SMILES | MsrA act | MC4R antagonist | MC4R ag barr | MsrA inhibitor | U2OS cAMP counter | MC4R antag conf
Cn1nnnc1SCC(=O)Nc1ncc(C(F)(F)F)cc1Cl | -2 | 2 | -1 | 0 | nt | nt
O=C(NC(=S)NCCN1CCOCC1)c1ccccc1Cl | -13 | -8 | 2 | 0 | nt | nt
CC(C)CNC(=O)COC(=O)c1c2c(nc3ccccc13)/C(=C\c1cccs1)CC2 | -3 | 29* | 3 | 1 | 3 | 0
FC(F)(F)c1cc(CO[C@@H]2CCCN[C@@H]2c2ccccc2)cc(C(F)(F)F)c1 | -5 | 1 | 2 | -2 | nt | nt
COc1ccc(C(OC(=O)c2ccco2)C(=O)NC2CCCC2)cc1OC (stereo not drawn) | -2 | 7 | -1 | 0 | nt | nt
COc1cccc(-n2nc(C(=O)Nc3ccc4c(c3)OCO4)c3ccccc3c2=O)c1 | -2 | 17 | 2 | nt | nt | nt
CN(C)c1ccc(C2N3CC4(C)CN2CC(C)(C3)C4O)cc1 (stereo not drawn) | -10 | -4 | 1 | 5.5* | nt | nt
Cc1nc2nc(CSc3ccc(Cl)cc3)cc(=O)n2[nH]1 | 0 | 8 | 0 | 1 | nt | nt
N#C/C(=C(/O)CSc1n[nH]c(N)n1)c1nc2ccccc2[nH]1 | -5 | -1 | 0 | 3 | nt | nt
CNC[C@H](Cc1ccccc1)NC[C@@H](Cc1cccc2ccccc12)NCCc1ccc(C)cc1 | -12 | 31* | 5 | 1 | -4 | -28
COc1cc2c(cc1OC)C1=C(C#N)CCC(=NC(=O)c3ccco3)N1CC2 | -4 | 4 | -2 | 3 | nt | nt
O=C(COC(=O)[C@H](Cc1ccccc1)NC(=O)c1cccs1)NC1CCCCC1 | -2 | 37* | -2 | 0 | 8 | 10
CCOCCCNCc1cc(Cl)cc(Cl)c1OCC | -2 | 31* | 0 | -1 | 1 | 12
COc1ccc(CCN(Cc2cccs2)S(=O)(=O)c2ccc(S(=O)(=O)N3CCCCCC3)cc2)cc1OC | -1 | 5 | -2 | -1 | nt | nt
CC(C)c1ccc(OCC(O)CN2CCCC2)cc1 (stereo not drawn) | -4 | -1 | -2 | 1 | nt | nt
Cc1ccc(S(=O)(=O)N2CCOCC2)cc1NC(=O)CN(C)CC(=O)Nc1cccc(F)c1 | -2 | -1 | -1 | 2 | nt | nt
CCOC(=O)N1CCN(C(=O)c2cc3c(-c4cccc(OC)c4)nn(C)c3s2)CC1 | -2 | 30* | 0 | 2 | 5 | 15
CCOC(=O)CSc1ncnc2c1nnn2-c1ccc(F)cc1 | -3 | 8 | 0 | 0 | nt | nt
Cc1ccc(-c2nn(-c3ccccc3)cc2C=C2C(=O)CC(C)(C)CC2=O)cc1 | -1 | 31* | 2 | 0 | 18* | 23
CCOc1ccc(NC(=O)CNC(=O)c2nn(-c3ccc(OC)c(OC)c3)c(=O)c3ccccc23)cc1 | -1 | 38* | 1 | 0 | 13 | 19
COc1ccc(/C=N/Nc2cc(C)nc(NS(=O)(=O)c3ccc(C)cc3)n2)cc1 | -2 | 32* | -2 | 3 | 2 | 21
COc1cccc2[nH]c3c(Cl)ncnc3c12 | -2 | 29* | -1 | 1 | 8 | 27
CCCOc1ccc(C(=O)c2ccccc2C(=O)OC2CCOC2=O)cc1OCCC (stereo not drawn) | 2 | 30* | -1 | 2 | 12 | 25
CCN(CC)C(=O)Cn1cc(C(=O)C(=O)N2CCN(Cc3ccccc3)CC2)c2ccccc21 | -2 | -1 | -2 | 1 | nt | nt
